Results from different studies.
Compare with care: the assays were run in different laboratories.

| SMILES | system | setting | measurement | value |
| --- | --- | --- | --- | --- |
| Oc1c(Br)cc(Cl)c2cccnc12 | Sprague-Dawley rat, plasma | subcutaneous, 10 mg/kg | MRT | 7.8 h |
| CC(=O)Nc1nnc(N2CCN([C@@H](C)c3ccc4c(c3)OCO4)CC2)s1 | rabbit, plasma | 1 µM | fraction unbound | 0.059 |
| C=CC(=O)N(C)CCOc1c(N)ncnc1-c1cc(F)cc(NC(=O)c2ccc(C3CC3)cc2F)c1C | human, blood | oral, 30 mg, single dose, healthy volunteers | Tmax | 0.5 h |
| Fc1ccc(Nc2n[nH]c3cccnc23)cc1Cl | rat, brain homogenate | – | fraction unbound | 0.0045 |
| C[C@@H](Nc1cc(F)cc(F)c1)c1cc(C(=O)N(C)C)cc2c(=O)cc(N3CCOCC3)oc12 | human, plasma | oral, 60 mg, patients | Tmax | 4.08 h |
| Cc1cn2nc(-c3cc(=O)n4cc(N5CCNC6(CC6)C5)ccc4n3)cc(C)c2n1 | rat, plasma | – | fraction unbound | 0.16 |
| CCc1cc(C(=O)NC)c2nccc(N3CCc4c(cc(Cn5ccnc5)cc4-c4cn(C)nc4C(F)(F)F)C3=O)c2c1 | male Sprague-Dawley rat, plasma | oral, 50 mg/kg, single dose | MRT(0-inf) | 2.2 h |
| CCOC(=O)[C@@]12C[C@@H]1[C@@H](n1ccc3c(NC)nc(C#Cc4ccc(Cl)s4)nc31)[C@H](O)[C@@H]2O | male Sprague-Dawley rat, plasma | oral, 10 mg/kg | MRT | 2.75 h |
| CC(C)n1cc(C#N)c2cc(-n3cc(C(=O)O)cn3)ccc21 | male human, plasma | oral, 600 mg, single dose, fasted, healthy volunteers | Tmax | 2.5 h |
| CNC(=O)Nc1cc(Oc2cncc(C)c2)c([C@H]2C[C@@H](O)C2)cn1 | rat, plasma | – | fraction unbound | 0.32 |
| O=C(Nc1cc(F)c(F)c(F)c1)c1ccc(F)c(S(=O)(=O)NCc2cccc(B(O)O)c2)c1 | male Sprague-Dawley rat, plasma | oral, 20 mg/kg | MRT(0-t) | 50.4 min |
